The list is not random: actives were taken first. Their share in the collection is about 1.1%.
MT1-MMP act inh – blockers of MT1-MMP proenzyme processing, primary screen, HT1080 RFP-PRO-GFP cells, GFP/RFP fluorescence; Matrix metalloproteinase-14 (Homo sapiens), P50281; GFP/RFP ratio fluorescence, overnight; percent of plate control window, DMSO zero; GFP/RFP ratio change, % at 20 µM; 360,000 tested, 0.061% active;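 active = GFP/RFP ratio change of at least 30% with cell ATP level not reduced by more than half and red fluorescence within 50% of control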
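Assay system: RFP-PRO-GFP reporter HT1080 cells; read-out basis: GFP/RFP fluorescence ratio; benchmarks: DMSO wells and RFP-L50D-GFP cells; doses: 20 µM single dose, 1% DMSO; schedule: overnight cell settling, then overnight compound exposure, 37 °C, 5% CO2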
Vif inh – HIV Vif self-association inhibitors, primary screen, imaging, HEK293T, single point | HEK293T cells, Vif self-association by quenched fluorescence, 24 h | inhibition, % at 7.49 µM | 340,000 tested, 0.35% active; in the data active = inhibition above about 50%, passing the limit was not always enough
HCV core dimer – inhibitors of HCV core protein dimerization, primary screen, biochemical, TR-FRET, high-throughput; TR-FRET GST/Flag-core106 dimerization, 1536-well; inhibition, % at 5 µM; 300,000 tested, 0.33% active; AID 1899, 2009;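 active = inhibition above the mean of all tested compounds plus 3 SD, set per screening campaign, cut at about 45% in these data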
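System: GST-tagged and Flag-tagged HCV core protein residues 1-106 / Input: core106 proteins, GST 13.5 nM and Flag 17 nM / Buffer or medium: KF-containing HEPES buffer, pH 7.45, DTT, CHAPS, BSA / Probe or stimulus: Eu-anti-GST and XL665-anti-Flag labelled anti-tag antibodies / Schedule: 4 h, 22.5 °C incubation / Technique: TR-FRET 671 and 617 nm emission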
NR2E3 ag-1 – NR2E3 agonists in two-hybrid cells, primary screen, cell-based, luminescence, CHO-S, Gal4-NCOR/VP16-NR2E3 | AID 602229, 2012 | Photoreceptor-specific nuclear receptor (Homo sapiens), Q9Y5X4 | 360,000 tested, 0.35% active | luciferase | inhibition of corepressor binding, % at 3.98 µM;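 active = inhibition above the mean of all tested compounds plus 3 SD, cut at about 70% in these data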;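 note: higher means lower luciferase signal from less NR2E3 corepressor binding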
Target sequence (Q9Y5X4 whole entry, looked up, the tested form may be a part): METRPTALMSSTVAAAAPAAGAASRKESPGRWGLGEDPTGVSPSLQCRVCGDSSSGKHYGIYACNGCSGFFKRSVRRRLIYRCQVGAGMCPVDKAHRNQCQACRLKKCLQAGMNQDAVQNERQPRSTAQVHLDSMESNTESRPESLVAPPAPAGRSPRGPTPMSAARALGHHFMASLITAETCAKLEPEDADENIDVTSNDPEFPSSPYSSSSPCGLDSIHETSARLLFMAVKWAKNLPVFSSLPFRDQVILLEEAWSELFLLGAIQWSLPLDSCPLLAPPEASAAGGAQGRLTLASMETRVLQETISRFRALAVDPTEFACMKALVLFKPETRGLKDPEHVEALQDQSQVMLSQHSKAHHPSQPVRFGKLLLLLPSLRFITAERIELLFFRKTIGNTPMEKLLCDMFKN
DAGLB inhibitor – DAGLB lipase inhibitors, primary screen, biochemical, fluorescence, HTS; Diacylglycerol lipase-beta (Homo sapiens), Q8NCG7; HEK293T DAGLB membrane lysate, EnzChek fluorogenic substrate; inhibition, % at 5.17 µM; 340,000 tested, 0.059% active; in the data active = inhibition above about 34%
NR2E3 ag-2 – inhibitors of NR2E3-RetCOR corepressor binding, primary screen, NR2E3 agonist project, biochemical, TR-FRET, GST-NR2E3, biotin-RetCOR. Photoreceptor-specific nuclear receptor (Homo sapiens), Q9Y5X4. 1536-well. 320,000 tested, 0.12% active. inhibition of corepressor binding, % at 4.78 µM;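 active = percent inhibition above the cutoff of mean plus 3 SD of all tested compounds, set per screening campaign, cut at about 20% in these data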
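system = GST-tagged NR2E3 plus biotinylated RetCOR corepressor | input = 1.35 nM GST-NR2E3 | also added = 7 nM biotin-RetCOR | schedule = 5 h incubation at 4 °C | measured by = TR-FRET with europium anti-GST and streptavidin-D2, 340 nm excitation | read-out = percent loss of FRET ratio relative to control wells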
NR2E3 ag conf – NR2E3 agonist confirmation in cells, cell-based, luminescence, CHO-S two-hybrid; shares compounds with NR2E3 ag-1; CHO-S mammalian two-hybrid NR2E3-NCOR, luciferase luminescence; 2,300 tested, 51% active; inhibition, % at 3.98 µM;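 active = average inhibition above a cutoff equal to the mean inhibition of all tested compounds plus one SD, cut at about 70% in these data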
VP16 counter – GAL4-VP16 reporter modulators, confirmation, counter-screen for NR2E3 agonist project, cell-based, luminescence, CHO-S, high throughput; shares compounds with NR2E3 ag-1; CHO-S GAL4-VP16 luciferase reporter; inhibition, % at 3.98 µM; 2,300 tested, 29% active; AID 624379, 2012;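 active = mean inhibition above a cutoff equal to the average over all tested compounds plus one standard deviation, cut at about 70% in these data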;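 note: luciferase from a UAS reporter driven by GAL4-VP16 transactivation; higher means less reporter light so more repression of VP16 activity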
Each line names hits and unclear results; the compound was inactive in the other large screens (follow-up assays come after a bar, where shown).

COc1ccc(CC(=O)Nc2cccc(S(=O)(=O)N3CCCCCC3)c2)cc1OC	NR2E3 ag-1 79.6 | NR2E3 ag conf 89.7 | VP16 counter 77.3
COC(=O)c1ccc(NC(=O)C(=O)N2CCN(C(=S)NCCc3ccccc3)CC2)cc1	none
O=c1[nH][nH]c(-c2ccccc2)c1C=Nc1ccc(OC(F)(F)F)cc1	none | NR2E3 ag conf inactive | VP16 counter inactive
CCN(CC)CCNC(=O)C(=O)Nc1cc2c3c(c1)CCC(=O)N3CCC2	NR2E3 ag-1 75.1 | NR2E3 ag conf inactive | VP16 counter inactive
O=C(C1CCC(CNS(=O)(=O)c2cccc3nsnc23)CC1)N1CC=C(c2ccccc2)CC1 (stereo unspecified)	none | NR2E3 ag conf 88 | VP16 counter inactive
Cc1ccc(-n2nc3c(=O)n(C(C)C(=O)NCCC4=CCCCC4)nc(C)c3c2C)cc1 (stereo unspecified)	none | NR2E3 ag conf inactive | VP16 counter inactive
COc1ccc2c(c1)[nH]c1c(N3CCN(Cc4ccc5c(c4)OCO5)CC3)ncnc12	NR2E3 ag-1 92 | NR2E3 ag conf 97 | VP16 counter 86
CN1c2ccccc2C(O)=C(C(=S)Nc2ccc(F)c(Cl)c2)S1(=O)=O	none | NR2E3 ag conf 88 | VP16 counter inactive
O=C(Nc1ccccc1)Nc1cc(OCC(F)(F)F)cc(OCC(F)(F)F)c1	none (no result: HCV core dimer, NR2E3 ag-2) | NR2E3 ag conf inactive | VP16 counter inactive
CC[C@H](C)[C@@H]1NC(=O)[C@@H](CC(C)C)NC(=O)[C@H](C(C)C)NC(=O)[C@H]2CSSC[C@H](NC1=O)C(=O)N2	NR2E3 ag-1 102 (no result: Vif inh, HCV core dimer, DAGLB inhibitor, NR2E3 ag-2) | NR2E3 ag conf 100 | VP16 counter 98
CN(C)S(=O)(=O)Oc1cccc(C(=O)Nc2ccccc2Cl)c1	none
CCCn1cc(CN2CCC(n3nccc3NC(=O)c3ccc4c(c3)OCO4)CC2)c(C)n1	none
CCc1cc(-c2nnn(CCC3COCCO3)c2CC)ccc1-c1cn(Cc2ccccc2)nn1 (stereo unspecified)	NR2E3 ag-1 76 (no result: HCV core dimer, NR2E3 ag-2) | NR2E3 ag conf 76 | VP16 counter inactive
O=C(CSc1ccccc1)N1CCC(N2CCC(C(=O)N3CCCC3)CC2)CC1	NR2E3 ag-1 88 | NR2E3 ag conf inactive | VP16 counter inactive
O=C(OC(c1ccccc1)c1nccc2ccccc12)c1ccccc1 (stereo unspecified)	NR2E3 ag-1 75 (no result: HCV core dimer, NR2E3 ag-2) | NR2E3 ag conf 71 | VP16 counter inactive
COc1ccc(S(=O)(=O)N/N=C\c2ccc3c(c2)OCO3)c(OC)c1	none (no result: Vif inh, HCV core dimer, NR2E3 ag-2) | NR2E3 ag conf inactive | VP16 counter inactive
O=C(NCCC1=CCCCC1)c1[nH]c(C(F)(F)F)nc1-c1ccccc1	none (no result: HCV core dimer, DAGLB inhibitor, NR2E3 ag-2)
CCOC(=O)[C@]12CCC=C1N(Cc1ccc3c(c1)OCO3)C(=O)[C@H](CC(=O)N1CCN(C(=O)c3ccco3)CC1)C2	none (no result: Vif inh, HCV core dimer, DAGLB inhibitor, NR2E3 ag-2)
CCN(CC)S(=O)(=O)c1cc(NC(=O)CNc2cccc(S(=O)(=O)N3CCCC3)c2)ccc1C	none | NR2E3 ag conf inactive | VP16 counter inactive
COc1ccc(CNS(=O)(=O)c2ccc3c(c2)CC(C)N3C(=O)C2CC2)cc1 (stereo unspecified)	NR2E3 ag-1 95 | NR2E3 ag conf 89 | VP16 counter 75
Cc1csc2ncnc(N3CCN(C(=S)Nc4ccc(F)cc4F)CC3)c12	none (no result: DAGLB inhibitor) | NR2E3 ag conf 93 | VP16 counter 82
COc1cc2c(cc1OC)CN(C(=O)/C=C/c1ccccc1[N+](=O)[O-])CC2	none
COCC(C)n1c(SCC(=O)NC(=O)NCc2ccccc2)nc2ccccc2c1=O (stereo unspecified)	none (no result: HCV core dimer, NR2E3 ag-2)
Cn1cc(CNCc2cn[nH]c2-c2ccc(F)cc2)c(-c2ccc3c(c2)OCCO3)n1	none
CC(=NNC(=S)N1CC2CCC(CC2)C1)c1cnccn1	NR2E3 ag-1 76 (no result: HCV core dimer, NR2E3 ag-2) | NR2E3 ag conf inactive | VP16 counter inactive
CC(=Cc1ccccc1)C=C1SC(=S)N(CCCC(=O)Nc2ccc(C(=O)O)c(O)c2)C1=O	none (no result: Vif inh, HCV core dimer, DAGLB inhibitor, NR2E3 ag-2)
CC(OC(=O)c1ccc(NC(=O)CC#N)cc1)C(=O)NC(c1ccccc1)c1ccccc1 (stereo unspecified)	none (no result: HCV core dimer, NR2E3 ag-2)
O=C(Nc1ccc(F)cc1)OCCOc1ccc(Br)cc1	none
Cc1ccc(S(=O)(=O)N(C)CCN(C)S(=O)(=O)c2ccc(C)cc2)cc1	none (no result: HCV core dimer, NR2E3 ag-2)
CC(=NNC(=S)Nc1cccc(C)c1)c1ccccn1	none (no result: HCV core dimer, NR2E3 ag-2) | NR2E3 ag conf inactive | VP16 counter inactive
O=C(Nc1nc(-c2ccccc2)cs1)c1ccc(=O)[nH]c1	none
OC(c1ccc(F)c(F)c1)c1nc(-c2ccc(F)c(Cl)c2)cs1 (stereo unspecified)	none (no result: HCV core dimer, DAGLB inhibitor, NR2E3 ag-2)
Cc1nn(C)c(C)c1CN(C)S(=O)(=O)c1ccc2ccccc2c1	NR2E3 ag-1 85 | NR2E3 ag conf 96 | VP16 counter 86
COc1cccc(N2CCN(c3ncnc4c3[nH]c3ccc(F)cc34)CC2C)c1 (stereo unspecified)	NR2E3 ag-1 109 | NR2E3 ag conf 101 | VP16 counter 100
C[C@H](CO)N1C[C@H](C)[C@H](CN(C)C(=O)Nc2cccc(Oc3ccccn3)c2)OCc2cnnn2CCCC1=O	none (no result: HCV core dimer, NR2E3 ag-2)
Cc1ccc(Cl)cc1N1CCN(C(=O)C2CCN(S(=O)(=O)c3cccnc3)CC2)CC1	none | NR2E3 ag conf inactive | VP16 counter inactive
Cc1nc(NC(=O)COc2ccc(Cl)cc2)sc1C(=O)N(C)C	none (no result: MT1-MMP act inh, Vif inh, NR2E3 ag-1, DAGLB inhibitor)
COc1cc(CNC2CCCC2)c(Br)cc1OC1CCCC1	none (no result: Vif inh)
Cc1ccc(C(=O)Nc2cccc(C(=O)NCc3ccco3)c2)cc1	none | NR2E3 ag conf inactive | VP16 counter inactive
Cc1cc(NC(=NC2CC2)c2ccccc2F)n(-c2ccccc2)n1	none
CCOc1ccccc1-n1c(SCC(=O)Nc2ccccc2C(=O)O)nc2ccccc2c1=O	none | NR2E3 ag conf inactive | VP16 counter inactive

Screening data deposited in PubChem by several laboratories.
